HTR5A inv ctr: HTR5A inverse agonists in luminescence cell assay, primary screen, counter-screen for OPRM1-OPRD1 heterodimer inverse agonist project, full-deck HTS; inhibition, % at 9.3 µM; 5-hydroxytryptamine receptor 5A (Homo sapiens), P47898; 340,000 tested, 0.083% active; HTR5A cell line, inverse agonism; AID 504634, 2011; in the data active = inhibition mostly above about 23%, no sharp cut-off; inactive = mostly below about 18%
HTR5A ag: HTR5A agonists in luminescence cell assay, primary screen, counter-screen for OPRM1-OPRD1 heterodimer agonist project, full-deck HTS. 5-hydroxytryptamine receptor 5A (Homo sapiens), P47898. cell-based. activation, % at 9.3 µM. 340,000 tested, 0.61% active; in the data active = activation mostly above about 9.5%, no sharp cut-off; inactive = mostly below about 7.6%
OPRM1-OPRD1 inv: inverse agonists of MOR-DOR heterodimerization, primary screen, cell-based, luminescence. Mu-type opioid receptor (Homo sapiens) + Delta-type opioid receptor (Homo sapiens), …. cell-based MOR-DOR heterodimer luminescence, inverse agonism. inhibition, % at 9.3 µM. 340,000 tested, 0.21% active. AID 504357, 2011; in the data active = inhibition above about 22%, passing the limit was not always enough
MC4R barr agon: MC4R agonists recruiting beta-arrestin, primary screen, cell-based, luminescence, agonist arm of biased-ligand search. Melanocortin receptor 4 (Homo sapiens), P32245. U2OS MC4R beta-arrestin complementation; percent of melanotan II response, DMSO zero. activation, % at 8.9 µM. 360,000 tested, 0.98% active;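 active = activation above a per-plate cutoff, the mean activation of sample wells on that plate plus 3 SD, cut at about 8% in these data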
Target sequence (P32245 whole entry, looked up): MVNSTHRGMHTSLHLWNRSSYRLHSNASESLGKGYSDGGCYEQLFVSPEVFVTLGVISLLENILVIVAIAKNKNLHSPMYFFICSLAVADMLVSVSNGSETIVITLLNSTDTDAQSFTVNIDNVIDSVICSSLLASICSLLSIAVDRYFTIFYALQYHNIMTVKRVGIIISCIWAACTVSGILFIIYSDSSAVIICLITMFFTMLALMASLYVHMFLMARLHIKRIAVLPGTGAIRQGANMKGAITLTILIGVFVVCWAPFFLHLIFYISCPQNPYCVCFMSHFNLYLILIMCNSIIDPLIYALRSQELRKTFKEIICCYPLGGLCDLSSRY
MC4R antag cAMP: MC4R antagonists of cAMP signaling, primary screen, cell-based, TR-FRET, antagonist arm of biased-ligand search; Melanocortin receptor 4 (Homo sapiens), P32245; MC4R-expressing cells, MTII-stimulated cAMP, LANCE TR-FRET; inhibition, % at 6.5 µM; 360,000 tested, 0.48% active; AID 540295, 2011;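 active = inhibition above its plate's cutoff, the mean of tested wells on that plate plus 3 SD, cut at about 29% in these data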
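Material: human MC4R-expressing U2OS cells. Probe or stimulus: Melanotan II challenge. Dosing: 6.5 µM single dose. Times: 30-min compound, 1-h challenge, 1-h detection, room temperature. Technique: TR-FRET with Eu-cAMP and labeled anti-cAMP, 671 nm. Replication: singlicate.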
OPRM1-OPRD1 ag: agonists of OPRM1-OPRD1 heterodimerization, primary screen, cell-based, luminescence; Mu-type opioid receptor (Homo sapiens) + Delta-type opioid receptor (Homo sapiens), …; cells; activation, % at 9.3 µM; 340,000 tested, 0.3% active; AID 504326, 2011; in the data active = activation above about 18%
Numbers stand for hits; 0 = inactive; - = not tested or not shown. A selection: hits, their analogues and other compounds. The true share with any hit is near 2.4%.

SMILES	HTR5A inv ctr	HTR5A ag	OPRM1-OPRD1 inv	MC4R barr agon	MC4R antag cAMP	OPRM1-OPRD1 ag
O=C(N/N=C\c1ccc(F)cc1)c1cc(OCC(F)(F)F)ccc1OCC(F)(F)F	0	0	0	0	0	0
O=C(Nc1ccc(Br)cn1)c1ccc(COc2c(F)c(F)cc(F)c2F)o1	0	0	0	8.4	0	0
O=C(NCC1CCN(Cc2ccccc2F)CC1)Nc1cccc(Br)c1	0	13.8	0	0	0	0
CCOC(=O)CNc1nc(Cl)nc(Nc2ccc(C)cc2)n1	0	14	0	0	0	0
O=C1C(Cl)=C(N2CCOCC2)C(=O)N1c1cccc(Cl)c1	0	0	0	0	0	0
CC(C)CCNC(=O)CN(CC1CCCO1)C(=O)CCC(=O)Nc1nccs1 (stereo not drawn)	0	0	0	0	0	0
CCOC(=O)c1c(C)[nH]c(C(=O)COC(=O)/C=C/c2ccc(OCC#N)c(OC)c2)c1C	0	0	0	0	0	0
COCCN(C(=O)CSCc1ccccc1)c1c(N)n(Cc2ccccc2)c(=O)[nH]c1=O	0	0	0	0	0	0
COc1cccc(C(=O)NCCS(=O)(=O)N2CCC(C)CC2)c1	0	0	0	0	0	0
CC(=O)OCC1OC(n2cc(F)c(=O)[nH]c2=O)C(OC(C)=O)C1OC(C)=O (stereo not drawn)	0	0	0	0	0	0
COc1ccccc1NNC(=O)c1cccnc1Oc1ccccc1	0	0	0	0	0	0
Cc1ccc2nc(C)cc(C(=O)OCC(=O)c3ccc(Cl)c([N+](=O)[O-])c3)c2c1	41	0	79	0	0	0
COc1cc(CNCCc2c[nH]c3ccccc23)ccc1OCc1ccc(F)cc1	0	11	0	9.2	0	0
Cc1ccc(S(=O)(=O)CCC(=O)c2cccc([N+](=O)[O-])c2)cc1	0	0	0	0	31	0
Cc1ccc(SCc2ccc(C(=O)Nc3cc([N+](=O)[O-])ccc3C)cc2)cc1	0	0	0	23	0	0
Nc1ccc2c(c1)OC1(CCCC1)O2	0	0	0	0	0	0
COc1cc(OC)c(S(=O)(=O)Nc2ccc(C(=O)O)cc2)cc1S(=O)(=O)Nc1ccc(C(=O)O)cc1	0	0	0	0	0	0
CC(NC(=O)/C(=C/c1ccc2c(c1)OCO2)NC(=O)c1cccc([N+](=O)[O-])c1)C(=O)O (stereo not drawn)	0	0	0	0	0	0
COc1ccc(COc2ccsc2C(=O)Nc2ccc(Cl)cc2)cc1	0	0	0	8.7	0	0
COC(=O)c1sc(NC(=O)COc2cccc3ccccc23)nc1C	0	0	0	8.4	0	0
O=C(COc1coc(CN2CCc3ccccc3C2)cc1=O)Nc1ccc(F)cc1	0	0	0	0	0	0
C=C(C)Cn1c(CCNC(=O)C(C)(C)C)nc2ccccc21	0	10.4	0	0	0	0
O=C(Nc1ccccn1)c1ccc2ccccc2n1	0	8.9	0	0	0	0
C/C(=N/OCc1ccc(Br)cc1)c1ccccn1	0	0	0	8.6	0	0
COc1cccc(/C=C/c2nc(C#N)c(NCC(C)C)o2)c1	0	12.3	0	0	0	0
Cc1nc(-c2ccc(C(=O)Nc3ccc(F)cc3)cc2)cs1	0	13	0	0	0	0
C=CCn1c(SCC(=O)NCC2CCCO2)nc2c([nH]c3ccccc32)c1=O (stereo not drawn)	0	0	0	0	0	0
Nc1ccc(C(=O)Nc2ccc(OC(F)(F)C(F)F)c(NC(=O)c3ccc(N)cc3)c2)cc1	0	0	0	0	0	0
COc1ccccc1CNC(=O)COC(=O)CCN1C(=O)C2CC=CCC2C1=O (stereo not drawn)	-	-	-	0	0	-
Cc1ccc(C(=O)Nc2ccc(OCc3ccccc3)cc2)cc1[N+](=O)[O-]	0	0	0	9.5	0	0

Screens deposited in PubChem by The Scripps Research Institute Molecular Screening Center.
